ChEMBL document CHEMBL1152898, “Synthesis and antitumor activity of some new xanthotoxin derivatives” (Eur J Med Chem, 2009)
≈ marks a conversion by molar mass, not a printed value. Calls of active or inactive are those of the source. The calls are words filed in the database; no cut-off is given here.

Experiments:
[1] = tested on: MCF7; experiment: Antitumor activity against human MCF7 cells after 72 hrs by MTS assay; assay type: functional, cell-based
In short: (§1)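 HeLa or MCF-7 cells were grown in Eagle's MEM with Earle's salts, 2 mM L-glutamine, 1.0 mM pyruvate, 0.1 mM NEAA and 10% FBS. MCF-7 medium also had 0.01 mg/mL insulin. Cells were seeded at 10⁴/well and dosed at 24 h, giving final 5, 10, 50, 100 µg/mL in 2.5% DMSO. After 72 h, MTS was read at 3 h with pre-reagent absorbance subtracted. Triplicates were compared with 2.5% DMSO controls.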

[2] = tested on: HeLa; experiment: Antitumor activity against human HeLa cells assessed as cell viability at 5 ug/ml after 72 hrs by MTS assay; assay type: functional; settings: read-out: Activity; in short: as §1
[3] = tested on: HeLa; experiment: Antitumor activity against human HeLa cells assessed as cell viability at 10 ug/ml after 72 hrs by MTS assay; assay type: functional; settings: read-out: Activity; in short: as §1
[4] = tested on: HeLa; experiment: Antitumor activity against human HeLa cells assessed as cell viability at 100 ug/ml after 72 hrs by MTS assay; assay type: functional; settings: read-out: Activity; in short: as §1
[5] = tested on: HeLa; experiment: Antitumor activity against human HeLa cells after 72 hrs by MTS assay; assay type: functional, cell-based; in short: as §1
[6] = tested on: HeLa; experiment: Antitumor activity against human HeLa cells assessed as cell viability at 50 ug/ml after 72 hrs by MTS assay; assay type: functional; settings: read-out: Activity; in short: as §1

| Compound | Activity [1] | viability at 5 µg/mL [2] [%] | viability at 10 µg/mL [3] [%] | viability at 100 µg/mL [4] [%] | IC50 [5] [µg/mL] | viability at 50 µg/mL [6] [%] |
| --- | --- | --- | --- | --- | --- | --- |
| CCNC(=S)Nc1c2ccoc2c(OC)c2oc(=O)ccc12 | inactive | 101 | 70 | 41 | 23 (≈ 72.2 µM) | 35 |
| COc1c2occc2c(N2C(=O)CSC2c2ccc(Br)cc2)c2ccc(=O)oc12 (stereo not given) | inactive | 82 | 91 | 26 | 40 (≈ 84.7 µM) | 26 |
| COc1c2occc2cc2ccc(=O)oc12 [METHOXSALEN] | inactive | 62 | 51 | 16 | 7.6 (≈ 35.2 µM) | 21 |
| COc1c2occc2c(NC(=S)NCc2ccccc2)c2ccc(=O)oc12 | inactive | 74 | 56 | 35 | 7.5 (≈ 19.7 µM) | 34 |
| COc1c2occc2c(/N=C/c2cccs2)c2ccc(=O)oc12 | inactive | 70 | 53 | 28 | 7.2 (≈ 22.1 µM) | 32 |
